According to ChEMBL document CHEMBL1148714, “Design, synthesis, and in vivo SAR of a novel series of pyrazolines as potent selective androgen receptor modulators” (2007):
The source made the active and inactive calls. The calls are words filed in the database; no cut-off is given here.

Columns and labels:
Rattus norvegicus [1] = species on record: Rattus norvegicus; test: Inhibition of prostate weight in castrated immature male Sprague-Dawley rat at 2 mg/day relative to control; type: functional, Prostate gland
Method in brief: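 Immature (~50 g) castrated male Sprague Dawley rats; test article orally at 2 mg/day once daily for 5 days, with testosterone propionate 0.1 mg/day s.c. in sesame oil. Ventral prostate wet weight taken on day 6 after CO2 euthanasia, adjusted to body weight. Inhibition given as % of testosterone-enhanced weight, vehicle group = 100% and testosterone-alone group = 0%. n = 3/group.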

Rattus norvegicus [2] = species on record: Rattus norvegicus; test: Stimulation of levator ani muscle weight in castrated immature Sprague-Dawley rat; type: functional
Method in brief: (§1)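 Immature (~50 g) castrated male Sprague Dawley rats given oral doses once daily at 0.1, 0.3, 1, 3 mg/day. Ventral prostate and levator ani wet weights adjusted to body weight. % stimulation uses vehicle = 0% and testosterone-treated (1 mg/day) group = 100%; ED50 derived from the four-point dose series. n = 3/group.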

Rattus norvegicus [3] = species on record: Rattus norvegicus; test: Stimulation of prostate weight in castrated immature Sprague-Dawley rat; type: functional, Prostate gland; method in brief: as §1
Rattus norvegicus [4] = test: Stimulation of levator ani muscle weight in castrated immature Sprague-Dawley rat at 2 mg/day, po after 5 days; type: functional
Method in brief: (§2)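 Immature (~50 g) castrated male Sprague Dawley rats dosed once daily for 5 days. Test article given p.o. at 2 mg/day in 20% cyclodextrin; testosterone propionate reference given at 1 mg/day s.c. in sesame oil. Ventral prostate and levator ani wet weights taken on day 6, adjusted to body weight. % stimulation uses vehicle = 0% and testosterone = 100%. n = 3/group.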

Rattus norvegicus [5] = test: Stimulation of prostate weight in castrated immature Sprague-Dawley rat at 2 mg/day, po after 5 days; type: functional, Prostate gland; method in brief: as §2
Rattus norvegicus [6] = species on record: Rattus norvegicus; test: Stimulation of levator ani muscle weight in castrated Sprague-Dawley rat; type: functional
Method in brief: (§3)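 Mature (150–200 g) castrated male Sprague Dawley rats dosed by oral gavage once daily for 14 days in 20% cyclodextrin or 0.5% methylcellulose. Five-point doses: 0.3, 1, 3, 10, 30 mg/kg. Testosterone propionate reference given at 5 mg/kg s.c. in sesame oil. Ventral prostate and levator ani wet weights taken on day 15, adjusted to body weight. % stimulation uses vehicle = 0% and testosterone = 100%; ED50 derived from the doses. n = 3.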

Rattus norvegicus [7] = test: Stimulation of prostate weight in castrated Sprague-Dawley rat at 30 mg/kg; type: functional, Prostate gland; method in brief: as §3
Rattus norvegicus [8] = species on record: Rattus norvegicus; test: Stimulation of prostate weight in castrated Sprague-Dawley rat; type: functional; details: Prostate gland; method in brief: as §3
Rattus norvegicus [9] = test: Inhibition of prostate weight in intact Sprague-Dawley rat at 30 mg/kg relative to control; type: functional; details: Prostate gland

Compound	Activity (Rattus norvegicus [4])	Activity (Rattus norvegicus [5])	further results
CCO/C(=N\c1ccc(C#N)c(C(F)(F)F)c1)[C@@]1(C)CC(C(F)(F)F)=NN1	–	–	Inhibition (Rattus norvegicus [1]): <10%; ED50 (Rattus norvegicus [2]): 0.1 mg/day; ED50 (Rattus norvegicus [3]): 0.16 mg/day
CC(C)(C)C1=NNC(C)(C(=O)Nc2ccc(C#N)c(C(F)(F)F)c2)C1 (centres undefined)	36%	<10%	–
CC(=O)Nc1ccc(C2=NNC(C)(C(=O)Nc3ccc([N+](=O)[O-])c(C(F)(F)F)c3)C2)cc1 (centres undefined)	35%	15%	–
CC(=O)Nc1ccc(C2=NNC(C)(C(=O)Nc3ccc(Cl)c(C(F)(F)F)c3)C2)cc1 (centres undefined)	17%	<10%	–
CCSc1cc(C#N)c(C(F)(F)F)cc1NC(=O)C1(C)CC(C(F)(F)F)=NN1 (centres undefined)	42%	<10%	–
CC1(C(=O)Nc2ccc([N+](=O)[O-])c(C(F)(F)F)c2)CC(c2ccc(NC(=O)C(F)(F)F)cc2)=NN1 (centres undefined)	21%	10%	–
CC1(C(=O)Nc2ccc(Br)c(C(F)(F)F)c2)CC(C(F)(F)F)=NN1 (centres undefined)	41%	12%	–
CCC1=NNC(C)(C(=O)Nc2ccc(C#N)c(C(F)(F)F)c2)C1 (centres undefined)	<10%	<10%	–
CCc1cc(C#N)c(C(F)(F)F)cc1NC(=O)C1(C)CC(C(F)(F)F)=NN1 (centres undefined)	<10%	<10%	–
CC1(C(=O)Nc2cc(C(F)(F)F)c(C#N)cc2C#N)CC(C(F)(F)F)=NN1 (centres undefined)	<10%	<10%	–
CCOC(=O)C1=NNC(C)(C(=O)Nc2ccc([N+](=O)[O-])c(C(F)(F)F)c2)C1 (centres undefined)	<10%	<10%	–
CCN1N=C(C(F)(F)F)C[C@@]1(C)C(=O)Nc1ccc(C#N)c(C(F)(F)F)c1	–	–	Inhibition (Rattus norvegicus [1]): 18%; ED50 (Rattus norvegicus [2]): 0.12 mg/day; ED50 (Rattus norvegicus [3]): 2.2 mg/day
CC1(C(=O)Nc2ccc(Cl)c(C(F)(F)F)c2)CC(C(F)(F)F)=NN1 (centres undefined)	15%	<10%	–
CC1=NNC(C(=O)Nc2ccc(C#N)c(C(F)(F)F)c2)(C(F)(F)F)C1 (centres undefined)	64%	46%	–
CC1(C(=O)Nc2ccc(C#N)c(C(F)(F)F)c2)CC(c2ccc(F)cc2)=NN1 (centres undefined)	44%	20%	–
CO/C(=N\c1ccc(C#N)c(C(F)(F)F)c1)C1(C)CC(C(F)(F)F)=NN1 (centres undefined)	86%	30%	–
CC1(C(=O)Nc2ccc(C#N)c(C(F)(F)F)c2)CC(CC(F)(F)F)=NN1 (centres undefined)	10%	<10%	–
CC1(C(=O)Nc2ccc(C#N)c(C(F)(F)F)c2)CC(C(F)(F)F)=NN1C(=O)C(F)(F)F (centres undefined)	70%	30%	–
CCN1N=C(C(F)(F)F)CC1(C)C(=O)Nc1ccc(C#N)c(C(F)(F)F)c1 (centres undefined)	95%	47%	–
CCN1N=C(C)CC1(C)C(=O)Nc1ccc(C#N)c(C(F)(F)F)c1 (centres undefined)	55%	18%	–
CCC1(C(=O)Nc2ccc(C#N)c(C(F)(F)F)c2)CC(C(F)(F)F)=NN1 (centres undefined)	67%	24%	ED50 (Rattus norvegicus [6]): 21 mg/kg; Activity (Rattus norvegicus [7]): 19%; ED50 (Rattus norvegicus [8]): > 30 mg/kg
CC1(C(=O)Nc2ccc(C#N)c(C(F)(F)F)c2)CC(C(F)(F)C(F)(F)F)=NN1 (centres undefined)	15%	<10%	–
CC1(C(=O)Nc2ccc(C#N)c(C(F)(F)F)c2)CC=NN1 (centres undefined)	<10%	<10%	–
CC(=O)Nc1ccc(C2=NNC(C)(C(=O)Nc3ccc(C#N)c(C#N)c3)C2)cc1 (centres undefined)	<10%	<10%	–
CC1(C(=O)Nc2cc(C(F)(F)F)c(C#N)cc2I)CC(C(F)(F)F)=NN1 (centres undefined)	86%	47%	–

Compound	Activity (Rattus norvegicus [4])	Activity (Rattus norvegicus [5])	further results
CN1N=C(C(F)(F)F)CC1(C)C(=O)Nc1ccc(C#N)c(C(F)(F)F)c1 (centres undefined)	44%	<10%	–
CC1(C(=O)Nc2ccc([N+](=O)[O-])c(C(F)(F)F)c2)CC(C(F)(F)F)=NN1 (centres undefined)	21%	38%	–
CC1(C(=O)Nc2ccc(C#N)cc2)CC(C(F)(F)F)=NN1 (centres undefined)	<10%	<10%	–
C[C@](O)(CS(=O)(=O)c1ccc(F)cc1)C(=O)Nc1ccc(C#N)c(C(F)(F)F)c1 [(R)-BICALUTAMIDE]	–	–	inhibition in vivo at 30 mg/kg (Rattus norvegicus [9]): 67%; Inhibition (Rattus norvegicus [1]): 70%
CC1(C(=O)Nc2cc(C(F)(F)F)c(C#N)cc2Cl)CC(C(F)(F)F)=NN1 (centres undefined)	57%	15%	–
CC(=O)Nc1ccc(C2=NNC(C)(C(=O)Nc3ccc(C#N)c(C(F)(F)F)c3)C2)cc1 (centres undefined)	57%	16%	–
CC1=NNC(C)(C(=O)Nc2ccc(C#N)c(C(F)(F)F)c2)C1 (centres undefined)	62%	29%	–
CCO/C(=N\c1ccc(C#N)c(C(F)(F)F)c1)[C@]1(C)CC(C(F)(F)F)=NN1	–	–	Inhibition (Rattus norvegicus [1]): 27%; ED50 (Rattus norvegicus [2]): 0.86 mg/day; ED50 (Rattus norvegicus [3]): >3 mg/day
CC1=NOC(C)(C(=O)Nc2ccc(C#N)c(C(F)(F)F)c2)C1 (centres undefined)	<10%	<10%	–
CCN1N=C(C(F)(F)F)C[C@]1(C)C(=O)Nc1ccc(C#N)c(C(F)(F)F)c1	–	–	Inhibition (Rattus norvegicus [1]): <10%; ED50 (Rattus norvegicus [2]): 0.45 mg/day; ED50 (Rattus norvegicus [3]): >3 mg/day
CC(C)C(=O)Nc1ccc([N+](=O)[O-])c(C(F)(F)F)c1 [FLUTAMIDE]	–	–	inhibition in vivo at 30 mg/kg (Rattus norvegicus [9]): 51%
CC(=O)Nc1ccc(C2=NN(C)C(C)(C(=O)Nc3ccc(C#N)c(C(F)(F)F)c3)C2)cc1 (centres undefined)	<10%	<10%	–
N#Cc1ccc(NC(=O)C2(C(F)(F)F)CC(C(F)(F)F)=NN2)cc1C(F)(F)F (centres undefined)	37%	13%	–
CC1(C(=O)Nc2ccc(Cl)c(Cl)c2)CC(C(F)(F)F)=NN1 (centres undefined)	<10%	10%	–
CCCC1=NNC(C)(C(=O)Nc2ccc(C#N)c(C(F)(F)F)c2)C1 (centres undefined)	<10%	<10%	–
CC1(C(=O)Nc2ccc([N+](=O)[O-])c(C(F)(F)F)c2)CC(c2ccc(F)cc2)=NN1 (centres undefined)	18%	<10%	–
COc1cc(C#N)c(C(F)(F)F)cc1NC(=O)C1(C)CC(C(F)(F)F)=NN1 (centres undefined)	52%	18%	–
CC(C)C1=NNC(C)(C(=O)Nc2ccc(C#N)c(C(F)(F)F)c2)C1 (centres undefined)	<10%	<10%	–
CCO/C(=N\c1ccc(C#N)c(C(F)(F)F)c1)C1(C)CC(C(F)(F)F)=NN1 (centres undefined)	75%	22%	ED50 (Rattus norvegicus [2]): 0.25 mg/day
CC(=O)Nc1ccc(CC2=NNC(C)(C(=O)Nc3ccc(C#N)c(C(F)(F)F)c3)C2)cc1 (centres undefined)	51%	24%	–
CC1(C(=O)Nc2ccc(C#N)c(C(F)(F)F)c2)CC(c2ccc(F)cc2)=NO1 (centres undefined)	<10%	<10%	–
CC(=O)Nc1cccc(C2=NNC(C)(C(=O)Nc3ccc(C#N)c(C(F)(F)F)c3)C2)c1 (centres undefined)	<10%	<10%	–
CCCC1(C(=O)Nc2ccc(C#N)c(C(F)(F)F)c2)CC(C(F)(F)F)=NN1 (centres undefined)	18%	<10%	–
CCc1c(NC(=O)C2(C)CC(C(F)(F)F)=NN2)ccc(C#N)c1C(F)(F)F (centres undefined)	88%	14%	ED50 (Rattus norvegicus [6]): 17 mg/kg; Activity (Rattus norvegicus [7]): 18%; ED50 (Rattus norvegicus [8]): > 30 mg/kg
CC1(C(=O)Nc2ccc(C#N)c(C(F)(F)F)c2)CC(C(F)(F)F)=NN1 (centres undefined)	71%	28%	ED50 (Rattus norvegicus [6]): 7.9 mg/kg; Activity (Rattus norvegicus [9]): inactive; Activity (Rattus norvegicus [7]): 25%; ED50 (Rattus norvegicus [8]): > 30 mg/kg
